Runt-SMMHC FRET = blocks binding of human RUNX1 Runt domain to CBFb-SMMHC; AID 1434; Cerulean-Runt/Venus-CBFb-SMMHC FRET ratio 530/480, 1 h; actives 0.74% (n = 220,000); Q01196+Q13951; inhibition, % at 20 µM;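 active = mean inhibition across duplicate retests at 20 µM reaching about 50%, limit read from the data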;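 also: 0% = DMSO wells and 100% = wells with excess untagged CBFb-SMMHC; inhibitors lower the FRET ratio by blocking Runt binding to CBFb-SMMHC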
Wee1 stabilizer = inhibitors of human Wee1 degradation; HeLa Luc-Wee1K328M stability, luciferase luminescence; 100% = proteasome inhibitor MG132 effect; reporter increase, % at 5 µM; actives 1.2% (n = 220,000); AID 1321;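 active = activation above the mean of all tested compounds plus 3 SD, set per screening run, cut at about 8.8% in these data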;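 also: cells exposed to compound for 20 h before luminescence read; 0% = DMSO alone and 100% = MG132 at 30 µM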
Runt-CBFb FRET = inhibitors of human RUNX1 Runt domain binding to CBFb | Cerulean-Runt/Venus-CBFb FRET ratio 530/480, 1 h | inhibition, % at 20 µM | actives 0.46% (n = 220,000) | AID 1496;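 active = inhibition over about 50% at 20 µM in the single-dose screen, limit read from the data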;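 also: 0% = DMSO wells and 100% = excess unlabeled CBFb competitor control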
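Measured by: fluorescence energy transfer, 422 nm excitation, 530/480 nm emission; Assay system: Cerulean-Runt domain; Medium: Tris pH 7.5 buffer with BSA; Measure: loss of energy transfer signal; Controls: 5 µM unlabeled CBFb as full-inhibition high control; Incubation: protein complex preformed 1 h, compound exposure 1 h, room temperature, dark.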
proKLK7 act = proKLK7 (human) activation, primary screen; actives 0.9% (n = 370,000); P49862; activation, % at 7 µM; AID 652039; purified proKLK7, EDANS-DABCYL substrate fluorescence; 100% is mature enzyme control, 0% vehicle;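 active = activation above the mean of all tested compounds plus 3 SD, computed per campaign excluding outliers beyond control limits, cut at about 13% in these data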
Target sequence (P49862 whole entry, looked up): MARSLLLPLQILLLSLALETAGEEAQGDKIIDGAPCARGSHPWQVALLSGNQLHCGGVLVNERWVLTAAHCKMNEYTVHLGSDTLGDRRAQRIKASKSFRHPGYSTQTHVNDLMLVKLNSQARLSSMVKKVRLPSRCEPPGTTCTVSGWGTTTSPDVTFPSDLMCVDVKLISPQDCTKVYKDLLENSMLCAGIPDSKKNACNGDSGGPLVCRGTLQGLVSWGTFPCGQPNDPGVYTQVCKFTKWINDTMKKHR
RanGTP-Impb inh = disruptors of Ran-importin-beta complex formation – biochemical, FRET, CFP-Ran, YFP-importin-beta, homogeneous, primary screen | cell-free CFP-Ran/YFP-importin-beta FRET ratio | AID 2216 | actives 1.1% (n = 300,000) | inhibition, % (no concentration beside the values);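 active = more than half of the replicate wells show a fall in the fluorescence ratio signal beyond about 16%, limit read from the data, passing the limit was not always enough; inconclusive = exactly half of the replicate wells pass the set limit; inactive = fewer than half of replicates pass the limit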;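 also: 0% = DMSO wells and 100% = Ran loaded with GDP instead of GTP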
AI-2 QS modul = modulates the Vibrio harveyi AI-2 quorum sensing system | AID 2094 | Vibrio harveyi JMH597 AI-2 luminescence/OD600 ratio, 9 h; stronger effect = lower value; strain lacks LuxN and CqsS sensors; 0 = neutral-control median | activity change, % at 7.5 µM | actives 0.4% (n = 300,000); in the data active = activity change below about -75%, passing the limit was not always enough; inconclusive = no clear call, values can overlap the other calls;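 also: luminescence divided by OD600 gain over 9 h not by final OD600 alone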
Numbers without * were called inactive; u = inconclusive; x = no result given; ! = a repeat was not active. Sampled rows, rich in hits. Any-hit rate of the full collection: about 2.9%.

SMILES | Runt-SMMHC FRET | Wee1 stabilizer | Runt-CBFb FRET | proKLK7 act | RanGTP-Impb inh | AI-2 QS modul
COC(=O)[C@]12C[C@H](CC(=O)NCc3cccc(C(F)(F)F)c3)C(=O)N(Cc3ccccc3)C1=C[C@H](C1CCCC1)O[C@@H]2C | x | x | x | 0 | x | x
O=C(O)COc1ccccc1Cc1ccccc1 | 143 | -1 | 88* | 0 | 0 | -62
O=C(N/N=C\C=C\c1ccc2c(c1)OCO2)C1COc2cc3ccccc3cc2O1 (configuration not stated) | 2 | -1 | 1 | -1 | 19* | 14
Cc1ccccc1S(=O)(=O)N1CCCc2nc(C)c(C)cc21 | x | x | x | 0 | x | x
CCCN1C(=O)c2n[nH]c(C)c2C1c1ccc(Br)cc1 (configuration not stated) | x | x | x | 0 | x | x
N/C(Cc1nc2ccccc2s1)=N\O | 5 | 8 | 4 | 0 | 85* | 3
Cc1ncc(CO)c(/C=N/NC(=S)Nc2cccc(Cl)c2)c1O | 30 | -1 | 15 | x | 5 | -3
CN(C)c1cccc(/C=C(\C#N)c2ccccc2)c1 | 2 | 10.0* | -2 | -1 | 0 | -13
COC(=O)C1=C(C)N(Cc2ccc(C(F)(F)F)cc2)C(=NCc2ccc(C(F)(F)F)cc2)NC1c1ccccc1C(F)(F)F (configuration not stated) | x | x | x | 0 | x | x
CCN(C(=O)CN(C)Cc1cccc(Cl)c1Cl)c1c(N)n(Cc2ccccc2)c(=O)[nH]c1=O | -1 | -3 | -1 | -1 | 3 | 3
CCN1CC=C2C(C1)C(c1ccc(Cl)s1)C(C#N)=C(N)C2(C#N)C#N (configuration not stated) | 82* | 0 | 36 | -1 | 50* | 14
Cc1cc(=O)n2c(n1)SCOC2 | -1 | 2 | 1 | 1 | -1 | 1
COc1ccc(C)cc1NC(=O)CN1C(=O)COc2ccc(S(=O)(=O)N3CCOCC3)cc21 | x | x | x | 0 | -2 | 26
CO[C@H]1C=CO[C@@]2(C)Oc3c(C)c(O)c4c(O)c(c(C=NN5CCN(C)CC5)c(O)c4c3C2=O)NC(=O)C(C)=CC=C[C@H](C)[C@H](O)[C@@H](C)[C@@H](O)[C@@H](C)[C@H](OC(C)=O)[C@@H]1C | -86 | 0 | -24 | 0 | -23 | -119*
O=C(C1CCN(c2cncnc2)CC1)N1CCCC1 | x | x | x | 0 | x | x
COC(=O)c1cc(NC(=O)c2cccc(F)c2)cc(C(=O)OC)c1 | 0 | 0 | -2 | 0 | -5 | -2
O=C(c1cc(-c2ccc(Cl)c(Cl)c2)on1)N1CCCC1 | 1 | -1 | 1 | x | x | x
CCOc1ccc2nc(SC3CC(=O)N(c4cccc(OC)c4)C3=O)sc2c1 (configuration not stated) | 7 | 9.1* | 11 | 0 | 4 | 29
CCN(CC)c1ccc(/C=C(\C#N)C(N)=O)cc1 | 63* | 0 | 29 | 1 | x | x
CCOc1ccccc1C1C(C#N)=C(N)SC(N)=C1C#N | 43 | 1 | 13 | -2 | 11 | -1
COCCNC(=O)/C(C#N)=C/c1c(N2CCN(c3cccc(Cl)c3)CC2)nc2c(C)cccn2c1=O | x | x | x | 7 | 14 | 15
CCNC(=O)/C(C#N)=C/c1c(N2CCCCCC2)nc2c(C)cccn2c1=O | x | x | x | 1 | 0 | 18
CCOc1cc(-c2cc(-c3ccc(N)cc3)nc(N)c2C#N)ccc1O | 80* | 4 | 46 | 1 | 48* | 21
O=C(O)C(=O)/C(=C\c1ccccc1)c1ccc2ccccc2n1 | 52* | 0 | 7 | -9 | 31* | 33
Cn1cnnc1SCC(=O)c1c[nH]c2ccccc12 | -2 | -1 | -2 | 1 | 31* | 4
SMILES | Runt-SMMHC FRET | Wee1 stabilizer | Runt-CBFb FRET | proKLK7 act | RanGTP-Impb inh | AI-2 QS modul
Cn1cccc1/C=C(\C#N)c1ccccc1 | 2 | -2 | 0 | 1 | 2 | -9
Cc1ccc(C(=O)N/N=C\c2ccccc2[N+](=O)[O-])cn1 | -5 | 11* | x | 0 | -3 | 14
O=C(c1cccc(C(F)(F)F)c1)C1CCCN(C(=O)CN2CCOC2=O)C1 (configuration not stated) | x | x | x | 0 | 3 | 7
S=c1[nH]c2cc(Cl)ccc2s1 | 6 | 2 | x | 0 | 3 | -78*
COc1ccc(C2N(c3ccccc3)CCN2c2ccccc2)cc1O | -2 | -3 | -1 | 0 | 25* | 14
CCOc1ccc(-n2c(SCC(=O)Nc3ccc4c(c3)OCCO4)nnc2-c2ccncc2)cc1 | x | x | x | 0 | x | x
CCN(CC(=O)NC(C)(C)C)C(=O)COc1c(Cl)cc(Cl)c2ccc(C)nc12 | 1 | -2 | 0 | 1 | -3 | -81*
CCC(=O)Nc1nn(C)c2nc3c(C)cccc3cc12 | 86 | -2 | 18 | 3 | 22* | 4
Cc1ccc(-c2csc(NC(=O)c3ccc([N+](=O)[O-])o3)n2)cc1 | x | x | x | -1 | -2 | -158*
COc1cc2nc(N3CCN(C(=O)C4COc5ccccc5O4)CC3)nc(N)c2cc1OC (configuration not stated) | 1 | 3 | -2 | 1 | -1 | 29
O=C(O)c1ccc(-c2ccccn2)s1 | 4 | 9 | -1 | 0 | -3 | 20
CN1CCN(c2ccccc2NC(=O)c2ccc(F)cc2)CC1 | 2 | -4 | 2 | 0 | -2 | 11
Cc1ccc(C(=O)N/N=C\C=C\c2ccccc2[N+](=O)[O-])cn1 | 6 | 1 | 5 | 0 | 1 | 5
CC(=O)Nc1ccccc1C(=O)C(=O)Nc1ccc(F)c(Cl)c1 | x | x | x | 0 | -2 | 1
O=C(O)C(=O)/C(=C\c1cccc2ccccc12)c1ccc2ccccc2n1 | 80* | 0 | 19 | -3 | 63* | 15
COCCN(C(=O)Nc1ccc(OC)cc1)c1nc2ccccc2s1 | x | x | x | 0 | 1 | 15
COc1cc2nc(N3CCN(C(=O)c4ccco4)CC3)nc(N)c2cc1OC | -1 | 6 | 0 | 4 | 25*! | 18
[O-]c1c[n+](-c2ccc(-[n+]3cc([O-])on3)cc2)no1 | -3 | -1 | 6 | 0 | x | 40
O=c1[nH]c(N2CCCCC2)nc2ncn(Cc3ccccc3)c12 | 0 | -1 | 0 | 0 | -1 | 13
O=C(NC1CCCC1)c1ccc2c(c1)N(Cc1ccc(F)cc1)CCS2 | x | x | x | -34 | 0 | -8
CC(C)C[C@H](N)c1nnc(S(=O)(=O)Cc2ccc(F)cc2)o1 | -3 | 1 | -5 | x | 1 | -88*
Cc1ccnc(NC(=O)c2ccc([N+](=O)[O-])o2)c1 | -3 | 3 | -1 | 8 | -2 | -252*
COCCNC(=O)/C(C#N)=C/c1c(N2CCN(c3ccccc3)CC2)nc2c(C)cccn2c1=O | x | x | x | 11 | 29* | 20
COc1ccc(OCc2cc(C(=O)NCc3nc(C)cs3)no2)c(Cl)c1 | x | x | x | 0 | 1 | 22

Bioassay records (PubChem)
